From ChEMBL document CHEMBL5712894, “Regulation of angiotensin II actions by enhancers and super-enhancers in vascular smooth muscle cells” (Nat Commun, 2017) come the findings set out here.

The structures appear in SMILES notation. The source made the active and inactive calls. No cut-off for these calls is given here.

The species entered for assay [1] is Rattus norvegicus. Kind of assay: Downregulation of Fgf2 gene expression in rat aorta pretreated with compound at 500 nM followed by AngII addition measured by ChIP assay. Type of assay: functional, tissue-based.
For assay [2], the species on record is Rattus norvegicus. Kind of assay: Downregulation of ESM1 gene expression in rat aorta pretreated with compound at 500 nM followed by AngII addition measured by ChIP assay. The class given is functional, tissue-based.
The test system of assay [3] is VSMC. In words: Downregulation of Tgif1 gene expression in human VSMC cells pretreated with compound at 250 to 500 nM followed by AngII addition measured by RT-qPCR analysis. Type of assay: functional, cell-based. Conditions: dose 250-500 nM.
For assay [4], the system named is Mus musculus. In words: Antihypersensitivity in 1 ug/kg/min AngII infused C57BL/6 mouse assessed as reduction in systolic blood pressure at 50 mg/kg, ip for 4 weeks. Type of assay: functional, organism-based. Put shortly: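 Male C57BL/6 mice infused with AngII via subcutaneous osmotic minipump (1.0 μg kg−1 min−1, 28 days); 50 mg kg−1 ip once daily starting 2 days post-implantation, vehicle DMSO. Systolic pressure by tail cuff during week 4. n = 7–8 mice/group, mean + SEM, one-way ANOVA with Tukey.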

Assay [5] deals with VSMC. Kind of assay: Downregulation of ESM1 gene expression in human VSMC cells pretreated with compound at 250 to 500 nM followed by AngII addition measured by RT-qPCR analysis. The class given is functional, cell-based. Conditions: dose 250-500 nM.
In assay [6] the test system is VSMC. In words: Downregulation of Spry2 gene expression in human VSMC cells pretreated with compound at 250 to 500 nM followed by AngII addition measured by RT-qPCR analysis. Type of assay: functional, cell-based. Conditions: dose 250-500 nM.
The subject of assay [7] is VSMC. In words: Downregulation of Flt gene expression in human VSMC cells pretreated with compound at 250 to 500 nM followed by AngII addition measured by RT-qPCR analysis. Type of assay: functional, cell-based. Conditions: dose 250-500 nM.
Assay [8] deals with Mus musculus. Kind of assay: Antihypersensitivity in 1 ug/kg/min AngII infused C57BL/6 mouse assessed as reduction in inflammation at 50 mg/kg, ip for 4 weeks by F4/80 staining analysis. Type of assay: functional, organism-based. Put shortly:
(§1)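 Male C57BL/6 mice with subcutaneous osmotic minipumps delivering AngII (1.0 μg kg−1 min−1, 28 days); from 2 days post-implantation, 50 mg kg−1 ip once daily (vehicle DMSO). Aortas formalin-fixed, paraffin 5 µm sections. H&E sections quantified for wall thickness; F4/80 IHC (DAB) quantified as reciprocal brown intensity excluding adventitia. Mean + SEM, one-way ANOVA with Tukey.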

Assay [9] deals with Mus musculus. In words: Antihypersensitivity in 1 ug/kg/min AngII infused C57BL/6 mouse assessed as reduction in medial hypertrophy at 50 mg/kg, ip for 4 weeks by F4/80 staining analysis. Type of assay: functional, organism-based. In a few lines:
as §1

Assay [10] concerns VSMC. Kind of assay: Downregulation of Egr2 gene expression in human VSMC cells pretreated with compound at 250 to 500 nM followed by AngII addition measured by RT-qPCR analysis. The class given is functional, cell-based. The following applies: dose 250-500 nM.
The species entered for assay [11] is Rattus norvegicus. In words: Downregulation of fst gene expression in rat aorta pretreated with compound at 500 nM followed by AngII addition measured by ChIP assay. The class given is functional, tissue-based.
The species named for assay [12] is Rattus norvegicus. In words: Downregulation of Tgif1 gene expression in rat aorta pretreated with compound at 500 nM followed by AngII addition measured by ChIP assay. The class given is functional, tissue-based.
Assay [13] concerns VSMC. In words: Downregulation of Fgf2 gene expression in human VSMC cells pretreated with compound at 250 to 500 nM followed by AngII addition measured by RT-qPCR analysis. Conditions: dose 250-500 nM. Type of assay: functional, cell-based.
A short description of assay [14]: Binding affinity of BRD2 (unknown origin) assessed as dissociation constant. Set-up: species or system Homo sapiens.
Assay [15] is filed under the species Rattus norvegicus. Kind of assay: Downregulation of Spry2 gene expression in rat aorta pretreated with compound at 500 nM followed by AngII addition measured by ChIP assay. The class given is functional, tissue-based.
Assay [16] concerns VSMC. Kind of assay: Downregulation of Fst gene expression in human VSMC cells pretreated with compound at 250 to 500 nM followed by AngII addition measured by RT-qPCR analysis. Conditions: dose 250-500 nM. Type of assay: functional, cell-based.
The species entered for assay [17] is Rattus norvegicus. Kind of assay: Downregulation of Foxp1 gene expression in rat aorta pretreated with compound at 500 nM followed by AngII addition measured by ChIP assay. Type of assay: functional, tissue-based.
Assay [18] relates to VSMC. Kind of assay: Downregulation of Foxp1 gene expression in human VSMC cells pretreated with compound at 250 to 500 nM followed by AngII addition measured by RT-qPCR analysis. Type of assay: functional, cell-based. Conditions: dose 250-500 nM.

Turning to `Cc1sc2c(c1C)C(c1ccc(Cl)cc1)=N[C@@H](CC(=O)OC(C)(C)C)c1nnc(C)n1-2`, the outcome in assay [1], in assay [2], in assay [3], in assay [4], in [5] and in [6] was Active. In addition, the result in assay [7], in [8], in assay [9], in [10], in assay [11] and in assay [12] was Active. The result in [13], in assay [15], in [16], in [17] and in assay [18] was Active. Further, the Kd in [14] is around 128 nM.
